Laboratory results from publication PMC9868102 (Cell chemical biology, 2023).
“Also recorded” adds a separate entry of the source.

Tests used:
[1] = system: clathrin mediated endocytosis / LRP-1 in NRK cells; experiment: Inhibition of clathrin/LRP-1 mediated endocytosis of 33mer and α2M in NRK cells; assay type: cell-based, rat; conditions: for inhibition of large endocytic puncta (33mer + α2M): 12.5 mM MβCD, 20 μM Dyno-4a, 25 μM Pitstop
How it was run: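 Clathrin-endocytosis inhibitors used on NRK cells: MβCD 12.5 mM, Dyno-4a 20 μM, Pitstop 25 μM; Pitstop added 30 min before the other treatments. Then labelled α2M and Cy5-33mer for 1.5 h, HBSS washes, 2% PFA fix, DAPI, confocal for large double-labelled puncta.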

human TG2 [2] = target: T1, human TG2 (Homo sapiens, UniProt P21980); experiment: TG2 steady-state kinetics of substrates, wild-type TG2 ± α2M and vs pH; assay type: biochemical; conditions: for kcat: 200 mM MOPS pH 7.2, 5 mM CaCl2, 25 °C, 1 μM TG2, triplicate
T1 sequence (P21980 1-687): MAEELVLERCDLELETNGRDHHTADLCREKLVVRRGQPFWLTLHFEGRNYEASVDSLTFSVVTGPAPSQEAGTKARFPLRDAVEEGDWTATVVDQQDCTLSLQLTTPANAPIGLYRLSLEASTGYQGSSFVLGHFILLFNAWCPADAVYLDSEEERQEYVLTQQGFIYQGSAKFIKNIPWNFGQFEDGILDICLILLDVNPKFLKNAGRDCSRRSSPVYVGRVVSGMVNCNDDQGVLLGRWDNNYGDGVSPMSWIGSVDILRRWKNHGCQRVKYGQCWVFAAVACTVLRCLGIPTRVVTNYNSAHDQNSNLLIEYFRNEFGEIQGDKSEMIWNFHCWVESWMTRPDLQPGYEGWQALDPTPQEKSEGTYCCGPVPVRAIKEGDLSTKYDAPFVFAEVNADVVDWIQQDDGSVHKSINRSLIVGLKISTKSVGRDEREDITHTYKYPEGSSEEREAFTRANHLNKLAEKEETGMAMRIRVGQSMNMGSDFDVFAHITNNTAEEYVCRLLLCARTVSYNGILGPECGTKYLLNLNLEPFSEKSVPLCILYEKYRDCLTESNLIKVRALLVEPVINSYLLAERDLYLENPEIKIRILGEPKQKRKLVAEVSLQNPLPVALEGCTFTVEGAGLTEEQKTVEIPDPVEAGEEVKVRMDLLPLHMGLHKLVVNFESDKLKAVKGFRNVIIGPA
How it was run: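 His6-tagged human TG2 from E. coli BL21(DE3) was purified by Ni-NTA and anion exchange, reduced, and desalted into PBS. It was assayed at 1 μM final, ± recombinant human α2M (Expi293F-expressed), with GDH/α-ketoglutarate/NADH coupling in 200 mM MOPS pH 7.2 with 5 mM CaCl2. Substrate was Ac-PQLPF-NH2 unless otherwise specified. Absorbance at 340 nm was followed for 60 min at 25 °C. Steady-state rates came from linear progress-curve slopes; triplicate.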

[3] = target: T2, TG2 derivative harboring the N-terminal and catalytic domains but lacking both β-barrel domains (Homo sapiens, UniProt P21980); experiment: Kinetics of truncated TG2 lacking both β-barrel domains; assay type: biochemical; conditions: pH 7.2, 25 °C, triplicate
T2 sequence (P21980 1-460): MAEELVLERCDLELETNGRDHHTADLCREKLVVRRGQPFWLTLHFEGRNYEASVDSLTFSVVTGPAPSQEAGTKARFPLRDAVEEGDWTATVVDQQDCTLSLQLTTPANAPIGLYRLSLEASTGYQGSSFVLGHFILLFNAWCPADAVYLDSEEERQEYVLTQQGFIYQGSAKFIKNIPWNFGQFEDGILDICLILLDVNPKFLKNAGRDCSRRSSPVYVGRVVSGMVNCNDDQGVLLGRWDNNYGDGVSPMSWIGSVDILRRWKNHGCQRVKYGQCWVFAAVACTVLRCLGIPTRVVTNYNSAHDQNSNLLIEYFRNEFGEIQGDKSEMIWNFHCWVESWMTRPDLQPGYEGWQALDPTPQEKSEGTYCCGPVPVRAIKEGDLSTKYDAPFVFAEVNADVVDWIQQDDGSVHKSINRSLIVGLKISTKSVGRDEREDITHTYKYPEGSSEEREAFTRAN
How it was run: (§1)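 Truncated human TG2 constructs with N-terminal His tags (residues 1-586 lacking β2; residues 1-460 lacking β1 and β2) were expressed in Rosetta2 E. coli and purified by Ni, anion exchange and SEC. The assay was GDH-coupled: 200 mM MOPS pH 7.2, 5 mM CaCl2, 10 mM α-ketoglutarate, 18 U/mL GDH, 0.5 mM NADH and Ac-PQLPF-NH2. Reduced enzyme was at 1 μM final, ± Expi293F-expressed human α2M. NADH loss was read at 340 nm for 60 min at 25 °C. Rates came from linear slopes; triplicate.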

[4] = target: T3, TG2 derivative lacking the C-terminal β-barrel domain (Homo sapiens, UniProt P21980); experiment: Kinetics of truncated TG2 lacking the C-terminal β-barrel domain; assay type: biochemical; conditions: pH 7.2, 25 °C, triplicate
T3 sequence (P21980 1-586): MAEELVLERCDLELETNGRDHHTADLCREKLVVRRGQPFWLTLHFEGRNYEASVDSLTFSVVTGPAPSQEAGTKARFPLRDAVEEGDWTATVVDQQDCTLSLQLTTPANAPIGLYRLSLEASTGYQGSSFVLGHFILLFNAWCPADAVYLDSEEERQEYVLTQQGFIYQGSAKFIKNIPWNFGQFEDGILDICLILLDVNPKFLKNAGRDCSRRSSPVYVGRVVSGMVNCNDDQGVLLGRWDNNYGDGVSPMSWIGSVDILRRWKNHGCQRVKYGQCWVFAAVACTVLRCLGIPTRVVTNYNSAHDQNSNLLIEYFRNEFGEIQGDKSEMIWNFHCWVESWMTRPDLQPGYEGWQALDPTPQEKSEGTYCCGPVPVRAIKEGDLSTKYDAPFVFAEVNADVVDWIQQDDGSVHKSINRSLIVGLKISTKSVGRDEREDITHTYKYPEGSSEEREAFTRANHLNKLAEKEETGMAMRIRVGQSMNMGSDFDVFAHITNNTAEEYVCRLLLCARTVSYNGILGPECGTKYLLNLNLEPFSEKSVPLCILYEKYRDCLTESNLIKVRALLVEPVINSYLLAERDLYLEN
How it was run: as §1

NRK cells = experiment: Endocytosis of fluorescent α2M in NRK cells with TG2 inhibitors or substrates; assay type: cell-based, rat
How it was run: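 Rat NRK cells kept in DMEM, split 1:4 to 1:10 every 2-4 days, and imaged as adherent cultures. Small-molecule inhibitors go on 30 min ahead of other additions. Recombinant α2M is purified from culture supernatant by zinc-affinity chromatography and then SEC. After 1.5 h, cells are washed 3× in HBSS, fixed in 2% PFA/PBS for 10 min at RT, DAPI-stained, and imaged by confocal microscopy under low light.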

human TG2 [5] = target: T1, human TG2; conditions: oxidant; without active site occupancy; cited from earlier work
wild-type MEFs = experiment: Labeling of wild-type MEFs by TG2 activity probes; assay type: cell-based, mouse; conditions: for labeling/staining pattern: 1 μM HB230 (3 h) with 10 μM TRX, 5BP at 100 μM
How it was run: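 MEFs were grown in DMEM and seeded on glass-bottom plates for 3 days. TG2-knockout controls were E14.5 MEFs immortalised with SV40 large T. Media were replaced, then probe was added with recombinant human TRX for the whole 3 h treatment. Cells were washed in HBSS, fixed in 2% PFA for 10 min at RT, and stained with DAPI. Imaging was confocal with a 63x oil objective; probe was read on the 647 nm channel.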

human TG2 [6] = target: T1, human TG2; conditions: nucleophilic substrate; cited from earlier work
[7] = system: 9022 cells (HLA-DQ2 homozygous B-cell line); experiment: Cell surface presentation by HLA-DQ2 expressing 9022 B cells; assay type: cell-based, human; conditions: 20 min prior to α2M and 33mer
How it was run: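 EBV-immortalised HLA-DQ2-homozygous B cells in RPMI with 10% FBS and 1% PenStrep, pelleted, resuspended and left 20 min at 37 °C to adhere on poly-L-lysine-coated glass. Cy5-33mer, α2M and 100 nM recombinant human TG2 (E. coli, His6) added for 2.5 h. Anti-HLA-DQ2 (1:50) then Alexa 488 secondary, each 20 min on ice, fixed, DAPI, confocal. Cells with surface HLA-DQ2/Cy5 overlay scored; 2-4 frames of 3-6 replicates.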

For methyl-β-cyclodextrin [MβCD], which “inhibition of large endocytic puncta (33mer + α2M)” value (“inhibition … (33mer + α2M)” for short) [1] is on record?
The value was “strong inhibition of α2M and peptide colocalization as large endocytic puncta; also recorded: abrogate the appearance of large puncta”.

With AC-PQLPF-NH2 as the molecule, how does the kcat (human TG2 [2]; absence of α2M) read?
Its kcat is 0.583 ± 0.017 s⁻¹.

What about the kcat (human TG2 [2]; presence of α2M) of the same molecule?
The kcat was 0.483 ± 0.017 s⁻¹.

What about the kcat ([3]; absence of α2M) of the same molecule?
Its kcat is 0.12 ± 0.0033 s⁻¹.

What about the kcat ([3]; presence of α2M) of the same molecule?
Its kcat is 0.12 ± 0.005 s⁻¹.

And the kcat ([4]; absence of α2M)?
Its kcat is 0.15 ± 0.017 s⁻¹.

What about the kcat ([4]; presence of α2M) of the same molecule?
Its kcat is 0.13 ± 0.017 s⁻¹.

Which “effect on α2M internalization (large puncta)” value (NRK cells; fluorescent α2M 100 μg/mL, CK805 10 μM, cystamine 100 μM) does the source give for `NCCSSCCN` [cystamine, reference compound] here?
Its value is “unable to promote rapid internalization of fluorescent α2M; also recorded: do not yield the larger puncta at saturating concentrations”.

What about the “TG2 inactivation mechanism in words” value (human TG2 [5]) of the same molecule?
Its value is “inactivates TG2 by promoting C370-C371 disulfide bond formation”.

Which “pH-dependence of TG2 catalytic activity” value (human TG2 [2]; deamidation of Ac-PQLPF-NH2, pH 4.2-7.2, steady-state, triplicates) does the source give for “TG2: recombinant human transglutaminase 2” here?
Its value is “preserved upon acidification until at least pH 5”.

With `O=C(N/N=C/c1cc(O)c(O)cc1O)c1cc2ccccc2cc1O` [Dyno-4a] as the molecule, how does the “inhibition … (33mer + α2M)” value [1] read?
The value was “strong inhibition of α2M and peptide colocalization as large endocytic puncta; also recorded: abrogate the appearance of large puncta”.

For `NCCCCCNC(=O)CCCC[C@@H]1SC[C@@H]2NC(=O)N[C@@H]21` [5-BP, 5-biotinamidopentylamine], which labeling/staining pattern (wild-type MEFs) is on record?
The labeling/staining pattern was “label bound to extracellular matrix proteins (e.g., fibronectin) in a predictably fibrous pattern”.

And the labeling/staining pattern (wild-type MEFs; listed as 5BP)?
The labeling/staining pattern was “fibrous incorporation pattern”.

What about the “TG2 substrate activity in words” value (human TG2 [6]) of the same molecule?
Its value is “relatively weak nucleophilic substrate”.

Which “effect of Pitstop on cell surface 33mer” value [7] does the source give for `O=C1NC(=NS(=O)(=O)c2cccc3ccccc23)S/C1=C\c1ccc(Br)cc1` [Pitstop-2] here?
The value was “dose-dependent reduction of cell-surface 33mer labeling”.

What about the “inhibition … (33mer + α2M)” value [1] of the same molecule?
The value was “strong inhibition of α2M and peptide colocalization as large endocytic puncta”.

What about the “inhibition … (33mer + α2M)” value ([1]; listed as Pitstop) of the same molecule?
The value was “abrogate the appearance of large puncta”.

Which “endocytosis of fibronectin / effect on α2M puncta” value (NRK cells; 100 μg/mL fluorescent α2M, increasing exogenous fibronectin) does the source give for fibronectin here?
The value was “dose-dependence increase in the abundance of large but not small puncta; also recorded: endocytosis of extracellular fibronectin via this pathway”.

B1: RAP: potent endogenous antagonist of α2M binding to LRP-1, receptor associated protein (protein, UniProt P30533 35-357, looked up)
Alpha-2-macroglobulin …: YSREKNQPKPSPKRESGEEFRMEKLNQLWEKAQRLHLPPVRLAELHADLKIQERDELAWKKLKLDGLDEDGEKEARLIRNLNVILAKYGLDGKKDARQVTSNSLSGTQEDGLDDPRLEKLWHKAKTSGKFSGEELDKLWREFLHHKEKVHEYNVLLETLSRTEEIHENVISPSDLSDIKGSVLHSRHTELKEKLRSINQGLDRLRRVSHQGYSTEAEFEEPRVIDLWDLAQSANLTDKELEAFREELKHFEAKIEKHNHYQKQLEIAHEKLRHAESVGDGERVSRSREKHALLEGRTKELGYTVKKHLQDLSGRISRARHNEL
Which “inhibition of large 33mer-containing puncta by LRP-1 antagonist” value ([1]; RAP prior to Cy5-33mer and α2M) does the source give for B1 here?
Its value is “inhibits the formation of large 33mer-containing puncta; also recorded: fully ablated the formation of large puncta”.

B2: TRX: recombinant human thioredoxin (protein, UniProt P10599 2-105, looked up)
Thioredoxin: VKQIESKTAFQEALDAAGDKLVVVDFSATWCGPCKMIKPFFHSLSEKYSNVIFLEVDVDDCQDVASECEVKCMPTFQFFKKGQKVGEFSGANKEKLEATINELV
With B2 as the molecule, how does the “dependence of probe labeling on TRX” value (wild-type MEFs; TRX added for duration of HB230 treatment) read?
Its value is “strongly dependent”.
